# From ChEMBL document CHEMBL4007382 (Eur J Med Chem, 2017)
# Tests used:
# Mus musculus [1] = assay: Cardiotoxicity in Kunming mouse assessed as change in heart rate at 20 mg/kg, ip measured after 16 mins by electrocardiogram (reference value: -38.67 +/- 10.18); format: toxicity, organism-based; conditions: in vivo
# Mus musculus [2] = assay: Cardiotoxicity in Kunming mouse assessed as change in heart rate at 20 mg/kg, ip measured after 35 mins by electrocardiogram (reference value: -31.81 +/- 27.31); format: toxicity, organism-based; conditions: in vivo
# Mus musculus [3] = assay: Cardiotoxicity in Kunming mouse assessed as change in heart rate at 20 mg/kg, ip measured after 5 mins by electrocardiogram (reference value: -14.06 +/- 24.25); format: toxicity, organism-based; conditions: in vivo
# Mus musculus [4] = assay: Cardiotoxicity in Kunming mouse assessed as change in heart rate at 20 mg/kg, ip measured after 2 mins by electrocardiogram (reference value: -16.36 +/- 11.14); format: toxicity, organism-based; conditions: in vivo
# Mus musculus [5] = assay: Cardiotoxicity in Kunming mouse assessed as change in heart rate at 20 mg/kg, ip measured after 25 mins by electrocardiogram (reference value: -43.17 +/- 15.26); format: toxicity, organism-based; conditions: in vivo
# Mus musculus [6] = assay: Cardiotoxicity in Kunming mouse assessed as change in heart rate at 20 mg/kg, ip measured after 26 mins by electrocardiogram (reference value: -46.48 +/- 17.52); format: toxicity, organism-based; conditions: in vivo
# Cholinesterase [7] = target: T1, Cholinesterase (Homo sapiens, UniProt P06276); assay: Inhibition of human plasma BuChE using S-butyrylthiocholine iodide as substrate preincubated for 60 mins followed by substrate addition measured after 5 mins by Ellman's method
# T1 sequence (P06276 whole entry): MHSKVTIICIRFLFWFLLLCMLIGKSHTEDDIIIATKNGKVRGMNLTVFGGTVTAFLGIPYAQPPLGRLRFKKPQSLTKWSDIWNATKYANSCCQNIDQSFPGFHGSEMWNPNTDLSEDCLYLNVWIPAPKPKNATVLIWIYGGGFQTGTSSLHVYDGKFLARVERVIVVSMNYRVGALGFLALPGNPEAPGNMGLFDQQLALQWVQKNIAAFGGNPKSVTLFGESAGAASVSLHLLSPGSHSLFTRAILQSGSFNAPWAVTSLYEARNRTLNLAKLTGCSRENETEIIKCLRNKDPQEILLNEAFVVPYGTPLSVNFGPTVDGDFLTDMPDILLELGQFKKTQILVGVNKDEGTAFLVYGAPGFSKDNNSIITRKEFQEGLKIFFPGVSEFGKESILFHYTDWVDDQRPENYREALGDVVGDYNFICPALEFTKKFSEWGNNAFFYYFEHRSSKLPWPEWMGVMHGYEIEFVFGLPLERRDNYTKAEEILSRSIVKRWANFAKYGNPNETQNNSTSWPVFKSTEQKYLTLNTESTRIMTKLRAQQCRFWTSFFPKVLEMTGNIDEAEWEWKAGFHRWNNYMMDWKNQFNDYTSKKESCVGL
# Outline: (§1)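 Source was plasma from heparinised blood of one healthy donor, centrifuged at 1000 × g for 20 min at 25°C, stored at -80°C and diluted 150X. Ellman assay at pH 8 and 37°C with 60 min preincubation and seven inhibitor concentrations in water, 5×10^-8 to 5×10^-10 M. Triplicates.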
# Acetylcholinesterase [8] = target: T2, Acetylcholinesterase (Homo sapiens, UniProt P22303); assay: Inhibition of human blood AChE using acetylthiocholine as substrate
# T2 sequence (P22303 whole entry): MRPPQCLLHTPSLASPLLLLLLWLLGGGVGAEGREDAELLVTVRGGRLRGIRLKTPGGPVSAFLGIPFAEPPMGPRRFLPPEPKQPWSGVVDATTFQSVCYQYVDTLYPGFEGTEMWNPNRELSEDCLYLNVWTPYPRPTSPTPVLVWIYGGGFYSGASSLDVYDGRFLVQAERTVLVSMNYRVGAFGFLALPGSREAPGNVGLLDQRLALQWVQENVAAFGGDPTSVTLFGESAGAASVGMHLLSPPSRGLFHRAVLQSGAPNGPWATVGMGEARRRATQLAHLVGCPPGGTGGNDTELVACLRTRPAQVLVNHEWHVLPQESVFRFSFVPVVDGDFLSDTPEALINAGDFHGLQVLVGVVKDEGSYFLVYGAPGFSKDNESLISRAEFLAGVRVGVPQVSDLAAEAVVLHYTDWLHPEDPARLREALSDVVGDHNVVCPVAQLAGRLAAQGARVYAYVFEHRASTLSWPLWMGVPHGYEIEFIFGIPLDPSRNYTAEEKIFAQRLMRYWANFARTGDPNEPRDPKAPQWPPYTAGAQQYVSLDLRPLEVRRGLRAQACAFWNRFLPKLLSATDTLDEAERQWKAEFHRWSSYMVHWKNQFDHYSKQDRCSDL
# Mus musculus [9] = assay: Cardiotoxicity in Kunming mouse assessed as change in heart rate at 20 mg/kg, ip measured after 29 mins by electrocardiogram (reference value: -47.2 +/- 24.77); format: toxicity, organism-based; conditions: in vivo
# Mus musculus [10] = assay: Cardiotoxicity in Kunming mouse assessed as change in heart rate at 20 mg/kg, ip measured after 36 mins by electrocardiogram (reference value: -32.32 +/- 25.52); format: toxicity, organism-based; conditions: in vivo, 0.6 h
# Mus musculus [11] = assay: Cardiotoxicity in Kunming mouse assessed as change in heart rate at 20 mg/kg, ip measured after 30 mins by electrocardiogram (reference value: -43.78 +/- 22.71); format: toxicity, organism-based; conditions: in vivo, 0.5 h
# Mus musculus [12] = assay: Cardiotoxicity in Kunming mouse assessed as change in heart rate at 20 mg/kg, ip measured after 9 mins by electrocardiogram (reference value: -31.96 +/- 17.01); format: toxicity, organism-based; conditions: in vivo, 0.15 h
# Acetylcholinesterase [13] = target: T2, Acetylcholinesterase; assay: Inhibition of human erythrocytes AChE using S-acetylthiocholine iodide as substrate preincubated for 60 mins followed by substrate addition measured after 5 mins by Ellman's method
# Cholinesterase [14] = target: T1, Cholinesterase; assay: Inhibition of human blood BuChE using butyrylthiocholine as substrate; outline: as §1
# Mus musculus [15] = assay: Cardiotoxicity in Kunming mouse assessed as change in heart rate at 20 mg/kg, ip measured after 20 mins by electrocardiogram (reference value: -40.16 +/- 13.12); format: toxicity, organism-based; conditions: in vivo
SMILES,Activity (Mus musculus [1]) [bpm],Activity (Mus musculus [2]) [bpm],Activity (Mus musculus [3]) [bpm],Activity (Mus musculus [4]) [bpm],Activity (Mus musculus [5]) [bpm],Activity (Mus musculus [6]) [bpm],IC50 (Cholinesterase [7]) [nM],IC50 (Acetylcholinesterase [8]) [µM],Activity (Mus musculus [9]) [bpm],Activity (Mus musculus [10]) [bpm],Activity (Mus musculus [11]) [bpm],Activity (Mus musculus [12]) [bpm],IC50 (Acetylcholinesterase [13]) [µM],IC50 (Cholinesterase [14]) [nM],Activity (Mus musculus [15]) [bpm]
CN(C)C(=O)Oc1cc(OC(=O)N(C)C)cc(C(O)CNC(C)(C)C)c1 (stereo unspecified) [BAMBUTEROL],57.32,-2.92,17.67,-2.66,30.43,11.92,4.29,30,-23.87,-26.54,-20.41,0.55,> 10,3,34.4
CCC(C)(C)NCC(O)c1cc(OC(=O)N(C)C)cc(OC(=O)N(C)C)c1.Cl (stereo unspecified),-42.02,-37.47,-28.9,-21.23,-44.42,-42.44,7.28,–,-37.74,-36.32,-36.5,-34.87,> 10,–,-40.62
CCN(C)C(=O)Oc1cc(OC(=O)N(C)CC)cc(C(O)CNC(C)(C)CC)c1.Cl (stereo unspecified),3.92,-11.4,0.25,-1.28,-0.22,-0.88,7.12,–,-5.1,-25.47,-1.5,-5.8,> 10,–,0.13
